We go through 33 compounds from ChEMBL document CHEMBL4033704, “Discovery, synthesis, and structure-activity relations of 3,4-dihydro-1H-spiro(naphthalene-2,2'-piperidin)-1-ones as potassium-competitive acid blockers” (Bioorg Med Chem, 2017).

A short description of series [1]: Inhibition of potassium-stimulated hydrogen potassium ATPase in pig gastric mucosal microsomal fraction assessed as reduction in liberated inorganic phosphate level after 30 mins in presence of KCl by malachite green staining based colorimetric method. The arrangement: species or system Sus scrofa. In short, it runs like this:
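Gastric mucosal microsomal fraction prepared from pig stomach; assay run at pH 6.5. Inhibition expressed as percent of K⁺-stimulated H⁺,K⁺-ATPase activity in control. IC50 obtained by sigmoidal dose-response fitting.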

Series [2] in a line: Inhibition of sodium and potassium-activated sodium potassium ATPase in porcine cerebral cortex assessed as reduction in liberated inorganic phosphate level after 30 mins in presence of sodium and potassium by malachite green staining based colorimetric method. The arrangement: species or system Sus scrofa.
Series [3] relates to Rattus norvegicus. Description: Inhibition of histamine-stimulated gastric acid secretion in Jcl:Sprague-Dawley rat at 1 mg/kg, iv pretreated for 3 mins followed by histamine.2HCl stimulation measured after 3 hrs by titration method relative to control. The series is classed as functional. Put shortly:
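Anesthetized rats given compound intravenously at 1, 3 or 10 mg/kg, then histamine. Gastric contents collected and centrifuged at 3000 rpm for 10 min; volume measured. Acid concentration determined by automatic titration to pH 7.0 with 0.1 mol/L NaOH. Total acid output over 3 h (μEq/3 h) compared against vehicle to give percent inhibition.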

Series [4] in a line: AUC (0 to 24 hrs) in Jcl:Sprague-Dawley rat plasma at 0.2 mg/kg, iv by LC/MS/MS analysis. The series is classed as ADME, organism-based. Also on record: time < 24 hr, dose 0.2 mg/kg, route intravenous. In short, it runs like this:
(§1)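 Rats dosed intravenously at 0.2 mg/kg, given as free compound. Blood and stomach sampled 10 min, 1, 4 and 24 h after dosing. Compound levels measured by LC/MS/MS. AUC0-24h calculated from these four time points (plasma ng·h/mL, stomach ng·h/g).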

Series [5] concerns Stomach. Briefly: AUC (0 to 24 hrs) in Jcl:Sprague-Dawley rat stomach at 0.2 mg/kg, iv by LC/MS/MS analysis. The series is classed as ADME, organism-based. Also on record: dose 0.2 mg/kg, time < 24 hr, route intravenous. The note with it: in vivo. Put shortly: as §1
Series [6] is filed under the species Sus scrofa. Description: Selectivity ratio of IC50 for sodium and potassium-activated sodium potassium ATPase in porcine cerebral cortex to IC50 for potassium-stimulated hydrogen potassium ATPase in pig gastric mucosal microsomal fraction.
The test system of series [7] is Rattus norvegicus. Description: Inhibition of histamine-stimulated gastric acid secretion in Jcl:Sprague-Dawley rat at 10 mg/kg, iv pretreated for 3 mins followed by histamine.2HCl stimulation measured after 3 hrs by titration method relative to control. The format is functional.
A short description of series [8]: Lipophilicity, log D of the compound. The series is classed as physicochemical. The note with it: octanol/water.
Series [9] concerns Rattus norvegicus. Description: Inhibition of histamine-induced acid secretion in rat assessed as increase in pH of gastric perfusate at 3 mg/kg, iv measured after 5 hrs. The format is functional. In short, it runs like this: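 Anesthetized rats given intravenous infusion of histamine 2HCl via cervical vein at 8 mg/kg/h; gastric perfusate pH monitored. Once pH stabilized, test compound or vehicle given intravenously. Perfusate pH then recorded for 5 h after dosing.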

Molecules are shown by their SMILES.

What is called IC50 is the point on the concentration scale where inhibition reaches its midpoint. Usually inhibition in vivo stands for the percentage by which the read-out fell short of the control. By AUC(0-t) is commonly meant the area under the concentration-time curve up to a stated or last time point. As usually defined, the logD is the decadic logarithm of the distribution of all forms, ionised or not, between an organic phase and buffer at a given pH.

In the case of `COc1ccc2c(c1)CCC1(CCCCN1CCc1ccccc1C)C2=O` (configuration not stated), the half-maximal inhibitory concentration (IC50) in series [1] came out at 0.082 µM. As for `CC(=O)Nc1ccc2c(c1)CCC1(CCCCN1CCc1ccccc1C)C2=O` (racemic), in series [1], the IC50 amounted to 0.045 µM.

Take `COc1cccc2c1CCC1(CCCCN1CCc1ccccc1C)C2=O` (configuration not stated): in [1], the IC50 amounted to 0.3 µM.

Regarding `COc1cccc2c1C(=O)C1(CCCCN1CCc1ccccc1C)CC2` (configuration not stated), the IC50 in series [1] stood at 0.29 µM. For the compound `COc1ccc2c(c1)CC[C@@]1(CCCCN1CCc1ccccc1C)C2=O.Cl`, the IC50 in series [2] is over 10 µM; in series [1] it was 0.046 µM. In addition, in [3], the inhibition in vivo at 1 mg/kg turned out to be 87%. The compound also displayed an area under the curve AUC(0-t) at 24 h in series [4] of 74 ng·h/mL. The compound further came in with an AUC in series [5] of 3035 ng·h/g. `COc1ccc2c(c1)CCC1(CCCCN1CCc1ccc(F)cc1)C2=O` (configuration not stated): the IC50 in [1] turned out to be 0.087 µM. Regarding `COc1ccc2c(c1)CCC1(CCCCN1CCc1ccccc1)C2=O` (configuration not stated), in [1], the IC50 turned out to be 0.29 µM. Still for that read-out and setting: for `COc1ccc2c(c1)CCC1(CCCCN1CC(=O)c1ccccc1)C2=O` (configuration not stated) the value was over 10 µM; for `COc1ccc(CCN2CCCC[C@@]23CCc2cc(OC)ccc2C3=O)cc1`, 1.8 µM; for `COc1ccc2c(c1)CC[C@]1(CCCCN1CCc1ccccc1C)C2=O`, over 10 µM. With `COc1ccc2c(c1)CCC1(CCCCN1C(=O)Cc1ccccc1)C2=O` (configuration not stated), in [1], the IC50 is over 10 µM. Turning to `O=C1c2ccccc2CCC12CCCCN2CCc1ccccc1` (configuration not stated), the IC50 in series [1] was found to be 1 µM. Still for that read-out and setting: next, `Cc1ccccc1CCN1CCCCC12CCc1cc(-c3ccccc3)ccc1C2=O` (racemic): over 10 µM; `COc1ccc2c(c1)CC[C@@]1(CCCCN1CCc1ccc(F)cc1)C2=O`: 0.064 µM; `COc1ccc2c(c1)CC[C@@]1(CCCCN1CCc1cccc(F)c1)C2=O`: 0.37 µM. Take `O=C1c2cccc3[nH]cc(c23)CC12CCCCN2CCc1ccccc1` (configuration not stated): in [6], the Ratio IC50 was over 100. For the same compound, the IC50 is over 10 µM in series [2] and 1.6 µM in [1]. Also, in series [7], the inhibition in vivo at 10 mg/kg was found to be 71%. The compound also returned an AUC(0-t) at 24 h in series [4] of 71 ng·h/mL. The compound further returned an AUC in series [5] of 1171 ng·h/g.

Turning to `COc1ccc2c(c1)CCC1(CCCCN1CCc1c(C)cc(C)cc1C)C2=O` (configuration not stated), the IC50 in series [1] worked out at 0.14 µM. Regarding `COc1ccc2c(c1)C(=O)C1(CCCCN1CCc1ccccc1C)CC2` (racemic), the concentration for half-maximal inhibition (IC50) in series [1] came out at 0.27 µM.

On to `COc1ccc2c(c1)CC[C@@]1(CCCCN1CCc1ccccc1F)C2=O`, for which, in series [1], the IC50 was determined as 0.16 µM.

In the case of `COc1ccc2c(c1)CCC1(CCCCN1CCCCc1ccccc1)C2=O` (configuration not stated), in series [1], the IC50 was over 10 µM.

As for `COc1ccc2c(c1)CCC1(CCCCN1Cc1ccccc1)C2=O` (configuration not stated), in series [1], the IC50 was over 10 µM. On the same count and under the same terms, for `CC(=O)Nc1ccc2c(c1)CC[C@]1(CCCCN1CCc1ccccc1C)C2=O` the value was over 10 µM; for `COc1ccc2c(c1)CCC1(CCCCN1CCc1ccccc1Cl)C2=O` (configuration not stated), 0.17 µM; for `COc1ccc2c(c1)CCC1(CCCCN1CCc1ccc(F)cc1C)C2=O` (configuration not stated), 0.057 µM. Same read-out and setting: next, `COc1ccc2c(c1)CCC1(CCCCN1CCCc1ccccc1)C2=O` (configuration not stated): 0.89 µM. As for `CC(=O)Nc1ccc2c(c1)CC[C@@]1(CCCCN1CCc1ccccc1C)C2=O`, the inhibition in vivo at 1 mg/kg in series [3] is 95%. Also, the AUC(0-t) at 24 h in series [4] was 68 ng·h/mL. Moreover, in series [1], the IC50 was determined as 0.031 µM. Also, the logD in series [8] worked out at 3.56. Further, the pH in series [9] is 6. The same compound yielded an AUC in series [5] of 15131 ng·h/g. Consider `COc1cccc(CCN2CCCC[C@@]23CCc2cc(OC)ccc2C3=O)c1`, for which the IC50 in series [1] was 1.1 µM. As to `COc1ccc2c(c1)CCC1(CCCCN1c1ccccc1)C2=O` (configuration not stated), in [1], the IC50 is over 10 µM. For the compound `COc1ccc2c(c1)CCC1(CCCCN1CC(C)c1ccccc1)C2=O` (configuration not stated), the IC50 in series [1] worked out at 0.3 µM. The same measure, in the same setting: for `Cc1ccccc1CCN1CCCCC12CCc1ccccc1C2=O` (racemic) the value was 0.29 µM. Same read-out and setting: for `COc1ccc2c(c1)CC[C@@]1(CCCCN1CCc1ccccc1OC)C2=O` the value was 0.083 µM; for `Cc1ccccc1CCN1CCCCC12CCc1cc(C#N)ccc1C2=O` (racemic), over 10 µM; for `COc1ccc2c(c1)CC[C@]1(CCCCN1CCc1ccc(F)cc1)C2=O`, over 10 µM.
